Results reported in PMC3586205 (European journal of pharmacology, 2012).
Where two headings read alike, the source gives them in different places.

What was measured:
[1] = tested on: spontaneous activity in mice; experiment: Spontaneous; assay type: in vivo
Procedure, shortened: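 Separate groups of mice per dose were injected i.v. with vehicle (ethanol:Emulphor-620:saline 1:1:18) or test compound. Five minutes later each was placed in an activity chamber for 10 min. Total photobeam interruptions were counted and expressed as % inhibition of the vehicle group. ED50s were derived by log-dose linear regression, taking 90% inhibition as maximal.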

[2] = molecular target: human cannabinoid CB1 receptor (Homo sapiens, UniProt P21554); experiment: Cannabinoid CB1 receptor radioligand binding, displacement of [3H]CP55,940
[3] = tested on: rectal temperature in mice; experiment: Rectal temperature, mouse test battery; assay type: in vivo
food intake in mice = experiment: Feeding behavior: 1-h food intake after 24-h food deprivation; assay type: in vivo
[4] = tested on: tail flick latency in mice; experiment: Tail flick antinociception, mouse test battery; assay type: in vivo
Procedure, shortened: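 Baseline tail-flick latency was taken to radiant heat (bright light) before i.v. injection of vehicle (ethanol:Emulphor-620:saline 1:1:18) or test compound. Latency was re-measured 20 min post-injection with a 10 s cutoff. Result expressed as %MPE = [(test−control latency)/(10−control)] × 100, separate groups per dose.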

[5] = tested on: cannabinoid agonist-like effects in mice; experiment: In vivo test battery; settings: doses up to 30 mg/kg (heterodimer 6b i.p.)
Procedure, shortened: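 Separate groups of mice per dose received test compound in 95% sesame oil/5% dimethylacetamide i.p. Rectal temperature and baseline tail-flick latency were taken before injection. At 40 min mice were put in photobeam activity chambers for 5 min. Tail-flick and temperature were re-measured immediately on removal. Ring immobility was not run.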

ring immobility in mice = experiment: Ring immobility, mouse test battery; assay type: in vivo; settings: 30 mg/kg i.v.

human cannabinoid CB1 receptor, sequence (P21554 whole entry): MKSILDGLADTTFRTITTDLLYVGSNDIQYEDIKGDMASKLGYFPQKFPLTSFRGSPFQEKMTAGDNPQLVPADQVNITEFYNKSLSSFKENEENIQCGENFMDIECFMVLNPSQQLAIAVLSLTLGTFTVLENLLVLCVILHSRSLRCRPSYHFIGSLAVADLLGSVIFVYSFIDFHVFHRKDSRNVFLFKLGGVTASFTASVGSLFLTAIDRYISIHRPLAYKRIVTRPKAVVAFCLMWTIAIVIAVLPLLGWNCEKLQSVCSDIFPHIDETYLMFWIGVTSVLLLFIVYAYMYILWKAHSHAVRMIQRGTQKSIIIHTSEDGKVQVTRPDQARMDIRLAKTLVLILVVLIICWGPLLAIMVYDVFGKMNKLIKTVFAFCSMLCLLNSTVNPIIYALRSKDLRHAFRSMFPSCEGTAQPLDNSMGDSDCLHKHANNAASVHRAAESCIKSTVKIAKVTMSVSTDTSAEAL

Row | SMILES | SA, % inhibition of activity of vehicle control group (maximum effect) ([1]; 100 mg/kg i.v.) | Ki ([2]; read-out: CB1 Ki (± SEM), displacement of [3H]CP55,940) [nM] | RT (maximum effect) ([3]; 100 mg/kg i.v.) | effect on food intake (food intake in mice; i.p., doses not stated in text (Fig. 2)) | %MPE tail flick (maximum effect) ([4]; 100 mg/kg i.v.) | SA, % inhibition of activity of vehicle control group (maximum effect) ([1]; 30 mg/kg i.v.) | Ki [2] [nM] | activity in test battery when tested alone [5] | RT, change in rectal temperature (maximum effect) ([3]; 30 mg/kg i.v.) | decrease in feeding compared to vehicle (food intake in mice; 56 mg/kg i.p., 60 min pre-session, significant) [%] | RI (maximum effect) (ring immobility in mice) | %MPE tail flick (maximum effect) ([4]; 30 mg/kg i.v.) | effect on food intake (food intake in mice; doses up to 30 mg/kg i.p.)
1 | CC1=CC[C@@H]2[C@@H](C1)c1c(O)cc(C(C)(C)CCCCC(=O)NCCc3ccc(S(N)(=O)=O)cc3)cc1OC2(C)C [Compound O-606, 6-[(6aR,10aR)-1-hydroxy-6,6,9-trimethyl-6a,7,10,10a-tetrahydro-6H-benzo[c]chromen-3-yl]-6-methyl-N-(4-sulfamoyl-phenyethyl)heptanamide] | 60% (100) | 29 | inactive (100) | failed to affect food intake | inactive (100) | – | – | – | – | – | – | – | –
2 | CCCc1cc(C(=O)NN2CCCCC2)cc(-c2ccc(Cl)cc2Cl)c1-c1ccc(Cl)cc1 [Compound O-1788, 4-(4-chlorophenyl)-3-(2,4-dichlorophenyl)–N-(piperidin-1-yl)-5-propylbenzamide] | – | – | – | – | – | inactive (30) | 166 | inactive | inactive (30) | 56 | inactive (30) | inactive (30) | –
3 | Cc1c(C(=O)NCCCCCCCN(C)CCCCCCCNC(=O)c2nn(-c3ccc(Cl)cc3Cl)c(-c3ccc(Cl)cc3)c2C)nn(-c2ccc(Cl)cc2Cl)c1-c1ccc(Cl)cc1 [Heterodimer 6b, N,N′-[(methylimino)diheptane-7,1-diyl]bis[5-(4-chlorophenyl)-1-(2,4-dichlorophenyl)-4-methyl-1H-pyrazole-3-carboxamide]] | – | – | – | – | – | – | – | inactive | – | – | – | – | failed to alter food intake
